Experimental data taken from ChEMBL document CHEMBL1671680, “Pradimicin S, a highly soluble nonpeptidic small-size carbohydrate-binding antibiotic, is an anti-HIV drug lead for both microbicidal and systemic use” (Antimicrob Agents Chemother, 2010).
The source made the active and inactive calls. The rule behind the calls is not given here.

Legend:
[1] = test system: Human immunodeficiency virus 1; test: Binding affinity to HIV-1 HXB2 gp41 after 6 mins by SPR analysis
[2] = test system: PBMC; test: Immunostimulatory activity against human PBMC assessed as IL-2 production at 21 uM after 72 hrs; type: functional, cell-based
In short: (§1)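 Unstimulated PBMCs and PHA-blasts from three donors, in three independent experiments, cultured with test compound at 20 μg/ml (21 or 22 μM). Supernatants collected after 72 h. The cytokine profile was read on a Bio-Plex 27-plex human cytokine bead immunoassay, using beads coupled to cytokine-specific monoclonal antibodies and run per the kit instructions.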

[3] = test system: PBMC; test: Immunostimulatory activity against human PBMC assessed as IL-10 production at 21 uM after 72 hrs; type: functional, cell-based
In short: (§2)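 PBMCs and PHA blasts from three donors (three independent experiments) cultured with 21 μM compound; supernatants collected at 72 h; cytokines quantified with the Bio-Plex human 27-plex bead immunoassay.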

[4] = test system: PBMC; test: Immunostimulatory activity against human PBMC assessed as GM-CSF production at 21 uM after 72 hrs; type: functional, cell-based; in short: as §2
[5] = test system: PBMC; test: Immunostimulatory activity against human PBMC assessed as IL-1ra production at 22 uM after 72 hrs; type: functional, cell-based; in short: as §1
[6] = test system: PBMC; test: Immunostimulatory activity against human PBMC assessed as IL-4 production at 22 uM after 72 hrs; type: functional, cell-based; in short: as §1
[7] = test system: PBMC; test: Immunostimulatory activity against human PBMC assessed as IL-8 production at 22 uM after 72 hrs; type: functional, cell-based; in short: as §1
[8] = test system: PBMC; test: Immunostimulatory activity against human PBMC assessed as IL-10 production at 22 uM after 72 hrs; type: functional, cell-based
[9] = test system: PBMC; test: Immunostimulatory activity against human PBMC assessed as eotoxin production at 22 uM after 72 hrs; type: functional, cell-based
In short: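 In three independent experiments, PBMCs and PHA-blasts from three donors were cultured with compound for 72 h. Supernatants were analysed with a bead-based 27-plex human cytokine immunoassay covering interleukins, chemokines, growth factors, IFN-γ and TNF-α.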

[10] = test system: PBMC; test: Immunostimulatory activity against human PBMC assessed as IP-10 production at 22 uM after 72 hrs; type: functional, cell-based; in short: as §1
[11] = test system: PBMC; test: Immunostimulatory activity against human PBMC assessed as MCP-1 production at 22 uM after 72 hrs; type: functional, cell-based; in short: as §1
[12] = test system: PBMC; test: Immunostimulatory activity against human PBMC assessed as MIP-1beta production at 22 uM after 72 hrs; type: functional, cell-based; in short: as §1
[13] = test system: PBMC; test: Immunostimulatory activity against human PBMC assessed as RANTES production at 22 uM after 72 hrs; type: functional, cell-based; in short: as §1
[14] = test system: PBMC; test: Immunostimulatory activity against human PBMC assessed as suppression of RANTES production at 22 uM after 72 hrs; type: functional
[15] = test system: PBMC; test: Immunostimulatory activity against human PBMC assessed as suppression of IL-9 production at 22 uM after 72 hrs; type: functional; in short: as §1
[16] = test system: PBMC; test: Immunostimulatory activity against human PBMC assessed as suppression of IL-13 production at 22 uM after 72 hrs; type: functional; in short: as §1
[17] = test system: PBMC; test: Immunostimulatory activity against human PBMC assessed as suppression of PDGF production at 22 uM after 72 hrs; type: functional
[18] = test system: Human immunodeficiency virus 1; test: Antiviral activity against HIV-1 3B infected in human HUT78 cells assessed as prevention of syncytium formation between persistently HIV-1 3B-infected HUT-78 cells and uninfected SupT1 cells compound preexposed to high temperature after 3 to 4 days by ELISA; type: functional, organism-based; conditions: SUP-T1
[19] = test system: Human immunodeficiency virus 1; test: Antiviral activity against R5 tropic HIV-1 clade G isolate BCF-DIOUM infected in human PBMC assessed as inhibition of viral replication […] by ELISA; type: functional, organism-based; conditions: Human immunodeficiency virus 1, clade G isolate BCF-DIOUM
In short: (§3)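 PBMCs from healthy donors were stimulated with PHA (2 μg/ml) for 3 days, then seeded at 0.5 × 10^6 cells/well in RPMI 1640 with 10% FCS, IL-2 (25 U/ml) and compound. Virus was added at a final 250 pg p24/ml. Supernatant was taken at day 12 for p24 antigen ELISA.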

[20] = test system: Human immunodeficiency virus 1; test: Antiviral activity against X4 tropic HIV-1 3B infected in human PBMC assessed as inhibition of viral replication […] by ELISA; type: functional, organism-based; conditions: Human immunodeficiency virus 1, 3B; in short: as §3
[21] = test system: Human immunodeficiency virus 1; test: Ratio of EC90 to EC50 for R5 tropic HIV-1 clade A isolate UG273 infected in human PBMC; type: functional
In short: (§4)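 PBMCs from healthy donors were PHA-stimulated (2 μg/ml, 3 days, 37°C), then seeded at 0.5 × 10^6 per well with compound dilutions in RPMI 1640 with 10% FCS and IL-2 (25 U/ml). Virus was added at 250 pg p24 or p27/ml final. On day 12, supernatant HIV-1 p24 or HIV-2 p27 was measured by ELISA, giving EC50 and EC90.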

[22] = test system: Human immunodeficiency virus 1; test: Ratio of EC90 to EC50 for R5 tropic HIV-1 clade B isolate US2 infected in human PBMC; type: functional; in short: as §4
[23] = test system: Human immunodeficiency virus 1; test: Ratio of EC90 to EC50 for X4 tropic HIV-1 clade D isolate UG270 infected in human PBMC; type: functional; in short: as §4
[24] = test system: Human immunodeficiency virus 1; test: Ratio of EC90 to EC50 for X4 tropic HIV-1 group O isolate BCF06 infected in human PBMC; type: functional; in short: as §4
[25] = test system: Human immunodeficiency virus 1; test: Ratio of EC90 to EC50 for X4 tropic HIV-1 3B infected in human PBMC; type: functional; in short: as §4
[26] = Cytotoxicity against human C8166 cells after 3 to 4 days; type: cell-based
In short: (§5)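 Cells seeded at 20,000–75,000 per well with compound dilutions, incubated 3–4 days at 37°C, and counted on a Coulter particle counter; CC50 is the concentration inhibiting proliferation by 50%.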

[27] = Cytotoxicity against human HeLa cells after 3 to 4 days; type: cell-based; in short: as §5
[28] = test system: Human immunodeficiency virus 1; test: Antiviral activity against HIV-1 3B infected in human CEM cells assessed as inhibition of virus-induced cytopathicity after 3 to 4 days by microscopic analysis; type: functional, organism-based; conditions: Human immunodeficiency virus 1, 3B, CCRF-CEM
In short: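 CEM or C8166 cells at 5 × 10^5/ml infected with HIV-1 at 100 CCID50 per ml, then mixed 1:1 with compound dilutions and held at 37°C for 3–4 days. Giant cells were counted microscopically at ×100 against untreated infected cultures. EC50 is the concentration cutting syncytium formation by 50%.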

[29] = test system: Human immunodeficiency virus 2; test: Antiviral activity against HIV-2 ROD infected in human MT4 cells assessed as inhibition of virus-induced cytopathicity after 7 days by trypan blue staining; type: functional, organism-based; conditions: Human immunodeficiency virus 2, ISOLATE ROD, MT4, 168 h
[30] = Antiviral activity against SIV mac251 infected in human MT4 cells assessed as inhibition of virus-induced cytopathicity after 7 days by trypan blue staining; type: functional, cell-based, Simian immunodeficiency virus - mac; conditions: Simian immunodeficiency virus, 251, MT4, 168 h
In short: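 MT-4 cells (5 × 10^5/ml) infected with SIV at 100 CCID50/ml, mixed 1:1 with compound dilutions, incubated at 37°C; viable cells in infected and mock-infected cultures counted by trypan blue; EC50 and CC50 are concentrations reducing viable cell number by 50% in each.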

[31] = Cytotoxicity against human CEM cells after 7 days by trypan blue staining; type: cell-based, CCRF-CEM
[32] = test system: Human immunodeficiency virus 2; test: Ratio of EC90 to EC50 for X4 tropic HIV-2 BV-5061 W infected in human PBMC

| SMILES | Activity [1] | Activity [2] | Activity [3] | Activity [4] | Activity [5] | Activity [6] | Activity [7] | Activity [8] | Activity [9] | Activity [10] | Activity [11] | Activity [12] | Activity [13] | fold change (FC) [14] | fold change (FC) [15] | fold change (FC) [16] | fold change (FC) [17] | Activity [18] | EC50 [19] | EC50 [20] | also measured |
| --- | --- | --- | --- | --- | --- | --- | --- | --- | --- | --- | --- | --- | --- | --- | --- | --- | --- | --- | --- | --- | --- |
| CN[C@@H]1[C@H](O[C@@H]2OC[C@@H](O)[C@H](O)[C@H]2O)[C@@H](O)[C@H](O[C@H]2c3cc(C)c(C(=O)N[C@H](C)C(=O)O)c(O)c3-c3c(cc4c(c3O)C(=O)c3cc(OC)cc(O)c3C4=O)[C@@H]2O)O[C@@H]1C [PRADIMICIN A] | inactive | inactive | inactive | inactive | inactive | inactive | inactive | inactive | inactive | inactive | inactive | inactive | inactive | 4 | 2 | 2 | 2 | Active | 6.7 µM | 2.6 µM | Ratio [21]: 2; Ratio [22]: 2; Ratio [23]: 2; Ratio [24]: 2; Ratio [25]: 2; CC50 [26]: > 50 µM; CC50 [27]: > 50 µM; EC50 [28]: 5.9 µM; EC50 [29]: 5 µM; EC50 [30]: 5 µM; CC50 at 168 h [31]: > 100 µM; Ratio [32]: 2 |
| CN[C@@H]1[C@H](O[C@@H]2O[C@H](CO)[C@@H](O)[C@H](OS(=O)(=O)O)[C@H]2O)[C@@H](O)[C@H](O[C@H]2c3cc(C)c(C(=O)N[C@H](C)C(=O)O)c(O)c3-c3c(cc4c(c3O)C(=O)c3cc(OC)cc(O)c3C4=O)[C@@H]2O)O[C@@H]1C [PRADIMICIN S] | inactive | inactive | inactive | inactive | inactive | inactive | inactive | inactive | inactive | inactive | inactive | inactive | inactive | 4 | 2 | 2 | 2 | Active | 17 µM | 8.5 µM | Ratio [21]: 2; Ratio [22]: 2; Ratio [23]: 2; Ratio [24]: 2; Ratio [25]: 2; CC50 [26]: > 230 µM; CC50 [27]: > 230 µM; EC50 [28]: 8.9 µM; EC50 [29]: 4.7 µM; EC50 [30]: 8.1 µM; CC50 at 168 h [31]: > 100 µM; Ratio [32]: 2 |
